The record followed here is ChEMBL document CHEMBL4396873, “Discovery of Potent, Selective, and Short-Acting Peptidic V2 Receptor Agonists” (J Med Chem, 2019).

Structures are written as SMILES. Activity calls are given as the source filed them. The calls are words filed in the database; no cut-off is given here. Numbered stars: 1 amine (or outer) side, 2 acyl side, 3 side chain; on linkers, the order of the positions; unused ones are H or OH. Bridge positions count the residues as written; N and C are the ends. Square brackets hold non-standard residues; d marks the D form. Peptide text beside a SMILES is read from it. * marks the point of attachment. Phe(4-Cl) = N[C@@H](Cc1ccc(Cl)cc1)C(=O)O; Phe(4-Et) = CCc1ccc(C[C@H](N)C(=O)O)cc1; 2Thi = N[C@@H](Cc1cccs1)C(=O)O; X2 = N=C(N)NCCC[C@H](CO)N*; Agmatine = N=C(N)NCCCCN*; X1 = O=C(CCC[*:2])[*:1]; NH(CH2)4NH2 = NCCCCN*; NEt2 = CCN(CC)*

Data set [1] in a line: Protein binding in rat plasma at 200 to 1000 ng/ml measured after 15 mins by UC-LC/MS/MS analysis. The class given is ADME, cell-free. Particulars: read-out: PPB (converted). Put shortly: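 Peptide spiked into rat plasma to final 200-1000 ng/mL, incubated 15 min at 37 °C, ultracentrifuged at 773,000 xg for 30 min at 37 °C; middle-layer sample quantified by LC/MS/MS; binding (%) = (Ci − Cm)/Ci × 100; quadruplicate.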

Data set [2] in a line: Non-renal clearance in nephrectomized Sprague-Dawley rat at 0.1 mg/kg, iv administered as cassette dose by LC-MS/MS analysis. Format: ADME, organism-based. The note with it: in vivo.
The nature of data set [3]: Clearance in severe renal impairment patent. Format: ADME. Particulars: human.
Data set [4] in a line: Clearance in iv dosed over hydrated human. The class given is ADME, organism-based. The note with it: in vivo.
In data set [5] the target is Vasopressin V2 receptor (Rattus norvegicus, UniProt Q00788). Put plainly: Agonist activity at recombinant rat V2 receptor expressed in HEK293 cells measured after 5 hrs by cAMP response element driven luciferase reporter gene assay. The class given is functional, cell-based. A general note: A reporter such as luciferase makes a cellular process visible.
Vasopressin V2 receptor (Rattus norvegicus, UniProt Q00788), sequence (Q00788 whole entry, the tested form may be a part): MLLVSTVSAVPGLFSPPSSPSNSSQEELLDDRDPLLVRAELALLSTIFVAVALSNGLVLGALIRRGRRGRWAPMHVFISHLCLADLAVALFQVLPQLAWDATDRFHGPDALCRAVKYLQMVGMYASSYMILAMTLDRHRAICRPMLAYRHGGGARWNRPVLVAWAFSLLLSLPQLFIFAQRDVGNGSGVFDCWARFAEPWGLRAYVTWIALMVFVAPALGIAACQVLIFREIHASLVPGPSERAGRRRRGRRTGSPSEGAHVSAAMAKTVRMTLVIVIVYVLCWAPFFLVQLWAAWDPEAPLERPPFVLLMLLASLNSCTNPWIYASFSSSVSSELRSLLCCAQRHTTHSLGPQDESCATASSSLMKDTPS
For data set [6], the system named is Rattus norvegicus. Put plainly: Antidiuretic activity in hydrated-euvolemic Sprague-Dawley rat assessed as suppression of urine output by measuring cumulative urine weight at 30 pM administered as iv infusion for 180 mins measured up to 300 mins. Format: functional.
Data set [7] deals with Rattus norvegicus. Put plainly: Antidiuretic activity in hydrated-euvolemic Sprague-Dawley rat assessed as suppression of urine output at MED administered as iv infusion for 180 mins measured during compound dosing relative to control. The class given is functional.
The subject of data set [8] is Rattus norvegicus. Put plainly: Antidiuretic activity in hydrated-euvolemic Sprague-Dawley rat assessed as effective plasma concentration causing half-maximal suppression of urine output administered as iv infusion for 180 mins measured during compound dosing. The note with it: 3 h. Format: functional, organism-based.
The subject of data set [9] is Rattus norvegicus. Put plainly: Antidiuretic activity in hydrated-euvolemic Sprague-Dawley rat assessed as suppression of urine output at 30 pM administered as iv infusion for 180 mins measured after 5 hrs. Format: functional, organism-based.
Data set [10] has as its system Rattus norvegicus. Put plainly: Antidiuretic activity in iv dosed rat assessed as suppression of urine output relative to control. The class given is functional.
Data set [11] concerns the target Vasopressin V2 receptor (Rattus norvegicus) (UniProt Q00788). Put plainly: Agonist activity at recombinant rat V2 receptor expressed in HEK293 cells measured after 5 hrs by cAMP response element driven luciferase reporter gene assay relative to control. The class given is functional, cell-based.
Data set [12] concerns Rattus norvegicus. Put plainly: Antidiuretic activity in hydrated-euvolemic Sprague-Dawley rat assessed as suppression of urine output by measuring cumulative urine weight administered as iv infusion for 180 mins measured during compound dosing. Format: functional.
Data set [13] deals with Vasopressin V2 receptor (Homo sapiens, UniProt P30518). Put plainly: Agonist activity at recombinant human V2 receptor expressed in HEK293 cells measured after 5 hrs by cAMP response element driven luciferase reporter gene assay. The class given is functional, cell-based.
Vasopressin V2 receptor (Homo sapiens, UniProt P30518), sequence (P30518 whole entry): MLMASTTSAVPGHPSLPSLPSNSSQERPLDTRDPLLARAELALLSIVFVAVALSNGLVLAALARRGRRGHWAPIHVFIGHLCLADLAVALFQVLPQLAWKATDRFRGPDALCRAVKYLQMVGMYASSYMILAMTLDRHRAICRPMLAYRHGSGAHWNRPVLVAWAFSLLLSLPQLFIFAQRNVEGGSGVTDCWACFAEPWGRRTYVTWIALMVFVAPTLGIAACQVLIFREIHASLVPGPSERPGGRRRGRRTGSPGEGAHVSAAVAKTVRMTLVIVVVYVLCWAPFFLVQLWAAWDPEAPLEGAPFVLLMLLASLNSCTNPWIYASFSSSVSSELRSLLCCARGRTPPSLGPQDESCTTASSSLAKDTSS
A further data set addresses Vasopressin V1a receptor (Homo sapiens, UniProt P37288). Put plainly: Agonist activity at recombinant human V1a receptor expressed in HEK293 cells up to 1000 nM measured after 5 hrs by luciferase reporter gene assay. Format: cell-based. The note with it: hek293, 5 h.
Data set [14] is described as follows: Clearance in Sprague-Dawley rat at 0.1 mg/kg, iv administered as cassette dose by LC-MS/MS analysis. Format: ADME, organism-based. The note with it: in vivo.
Data set [15] concerns the target Oxytocin receptor (Homo sapiens) (UniProt P30559). Put plainly: Agonist activity at recombinant human oxytocin receptor expressed in HEK293 cells measured after 5 hrs by luciferase reporter gene assay relative to control. Particulars: read-out: Efficacy.
For data set [16] the target is unchanged. Put plainly: Agonist activity at recombinant human oxytocin receptor expressed in HEK293 cells measured after 5 hrs by luciferase reporter gene assay.
Data set [17] deals with Rattus norvegicus. Put plainly: Antidiuretic activity in hydrated-euvolemic Sprague-Dawley rat assessed as suppression of urine output at 30 pM administered as iv infusion for 180 mins measured immediately. Format: functional, organism-based.
The nature of data set [18]: Elimination half life in Sprague-Dawley rat at 0.1 mg/kg, iv administered as cassette dose by LC-MS/MS analysis. Particulars: in vivo, read-out: beta t1/2. Format: ADME, organism-based.
Data set [19] can be described thus: Half life in iv dosed Sprague-Dawley rat by LC-MS/MS analysis. The class given is ADME, organism-based. Particulars: in vivo.
The subject of data set [20] is Rattus norvegicus. Put plainly: Antidiuretic activity in hydrated-euvolemic Sprague-Dawley rat assessed as suppression of urine output administered as iv infusion for 180 mins measured during compound dosing. Format: functional, organism-based.
For data set [21], the system named is Rattus norvegicus. Put plainly: Antidiuretic activity in hydrated-euvolemic Sprague-Dawley rat assessed as suppression of urine output by measuring cumulative urine weight at 30 to 100 pM administered as iv infusion for 180 mins measured up to 300 mins. Format: functional.
Data set [22] deals with T1, Oxytocin receptor (Homo sapiens) (UniProt P30559).
T1 sequence (whole entry): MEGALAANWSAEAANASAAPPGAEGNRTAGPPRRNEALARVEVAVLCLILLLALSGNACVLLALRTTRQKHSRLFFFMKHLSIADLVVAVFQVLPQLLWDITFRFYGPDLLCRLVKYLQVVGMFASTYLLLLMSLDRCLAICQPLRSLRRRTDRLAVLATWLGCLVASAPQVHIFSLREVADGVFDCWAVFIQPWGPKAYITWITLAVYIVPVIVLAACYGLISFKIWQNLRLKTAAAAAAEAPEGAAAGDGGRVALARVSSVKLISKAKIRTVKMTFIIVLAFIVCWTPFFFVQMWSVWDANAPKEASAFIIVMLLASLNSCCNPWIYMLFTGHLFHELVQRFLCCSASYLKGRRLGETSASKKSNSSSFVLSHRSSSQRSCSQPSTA
Put plainly: Agonist activity at human OTR stably expressed in CHOK1 cells up to 10000 nM by NFAT-luciferase reporter gene assay. The class given is cell-based.

In data set [23] the test system is Rattus norvegicus. Put plainly: Antidiuretic activity in hydrated-euvolemic Sprague-Dawley rat assessed as suppression of urine output at 30 to 100 pM administered as iv infusion for 180 mins measured within 1 hr. Format: functional, organism-based.
The target of the next data set is T2, Oxytocin receptor (Homo sapiens, UniProt P30559).
T2 sequence (P30559 whole entry): T1 sequence (whole entry)
Put plainly: Agonist activity at human OTR stably expressed in CHOK1 cells by NFAT-luciferase reporter gene assay. Format: cell-based.

Data set [24] has as its target T1, Oxytocin receptor (Homo sapiens). Put plainly: Agonist activity at human OTR stably expressed in CHOK1 cells by NFAT-luciferase reporter gene assay relative to control. The class given is cell-based.
Data set [25] relates to Rattus norvegicus. Put plainly: Antidiuretic activity in hydrated-euvolemic Sprague-Dawley rat assessed as suppression of urine output at 30 to 100 pM administered as iv infusion for 180 mins measured after 1 hr. The class given is functional, organism-based.

Vasopressin V1a receptor, sequence (P37288 whole entry): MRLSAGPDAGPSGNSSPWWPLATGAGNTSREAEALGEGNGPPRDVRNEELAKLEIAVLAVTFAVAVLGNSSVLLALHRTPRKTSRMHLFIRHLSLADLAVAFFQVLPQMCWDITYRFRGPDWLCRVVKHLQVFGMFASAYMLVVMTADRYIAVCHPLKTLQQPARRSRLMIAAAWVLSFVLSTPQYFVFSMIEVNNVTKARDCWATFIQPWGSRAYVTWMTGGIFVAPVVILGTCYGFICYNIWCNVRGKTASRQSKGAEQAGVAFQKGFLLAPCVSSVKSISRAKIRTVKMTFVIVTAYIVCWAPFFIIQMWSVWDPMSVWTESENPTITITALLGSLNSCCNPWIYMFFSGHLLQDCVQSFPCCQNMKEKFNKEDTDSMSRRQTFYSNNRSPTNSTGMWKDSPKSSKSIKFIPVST
Vasopressin V2 receptor (Rattus norvegicus), sequence (Q00788 whole entry, the tested form may be a part): as the sequence (Q00788 whole entry, the tested form may be a part) above

Usually EC50 stands for the concentration at which the effect is half-maximal. As for `NC(=O)CC[C@@H]1NC(=O)[C@H](Cc2ccccc2)NC(=O)[C@H](Cc2ccc(O)cc2)NC(=O)CCSSC[C@@H](C(=O)N2CCC[C@H]2C(=O)N[C@H](CCCN=C(N)N)C(=O)NCC(N)=O)NC(=O)[C@H](CC(N)=O)NC1=O` [DESMOPRESSIN], the fraction unbound at […] in [1] is 0.59. In data set [2], this compound had a CL of 11%. For the same compound, the clearance in data set [3] was 0.69 mL/min/kg; in data set [4], 1.7 mL/min/kg. In addition, the EC50 at Vasopressin V2 receptor [5] amounted to 0.03 nM.

`N=C(N)NCCC[C@@H](NC(=O)[C@@H]1CCCN1C(=O)[C@@H]1CSSCCC(=O)N[C@@H](Cc2ccc(O)cc2)C(=O)N[C@@H](Cc2ccccc2)C(=O)N[C@@H](CCC(N)=O)C(=O)N[C@@H](CC(N)=O)C(=O)N1)C(=O)NCC(N)=O` [DESMOPRESSIN]: the Activity was found to be 0.99 g in the data set with Rattus norvegicus [6], 80% with Rattus norvegicus [7], 48% in the data set with Rattus norvegicus [10] and 5.2 g with Rattus norvegicus [12]. In addition, the EC50 with Rattus norvegicus [8] amounted to 0.00032 nM. For the same compound, in the data set on Rattus norvegicus [9], the result was Active. Besides, the Efficacy in [11] worked out at 100%.

For the compound `CC(C)[C@@H]1NC(=O)[C@H](Cc2cccs2)NC(=O)[C@H](Cc2ccc(O)cc2)NC(=O)CCCSC[C@@H](C(=O)N2CCC[C@H]2C(=O)NCCCCN)NC(=O)[C@H](CC(N)=O)NC1=O` (Y[2Thi]VNCP-{NH(CH2)4NH2}; linker N-5 via X1), the EC50 on Vasopressin V2 receptor [13] is 0.19 nM; in [16], 650 nM. The Activity result at Vasopressin V1a receptor is listed as “Not Active”. In addition, the fraction unbound at […] in data set [1] was 0.58. Moreover, the CL in data set [2] was found to be 18%. In data set [14], this compound yielded a clearance of 7.2 mL/min/kg. Moreover, the Emax in [15] amounted to 28%.

For `CC(C)[C@@H]1NC(=O)[C@H](Cc2cccs2)NC(=O)[C@H](Cc2ccc(Cl)cc2)NC(=O)CCCSC[C@@H](C(=O)N2CCC[C@H]2C(=O)NCCCCNC(=N)N)NC(=O)[C@H](CC(N)=O)NC1=O` ([Phe(4-Cl)][2Thi]VNCP-Agmatine; linker N-5 via X1), the result (with Rattus norvegicus [17]; in data set [22]; in the data set on Rattus norvegicus [23]) was inactive. For the same compound, the figures for the half-life in [18] and in [19] were 16 min and 20 min, respectively. The Activity result at Vasopressin V1a receptor is “Not Active”; with Rattus norvegicus [7], 80%; in the data set with Rattus norvegicus [20], “Dose-dependent effect”; in the data set on Rattus norvegicus [21], 1.3 g; in the data set with Rattus norvegicus [12] it was 5 g. Further, the EC50 worked out at 0.00064 nM in the data set with Rattus norvegicus [8] and 0.02 nM on Vasopressin V2 receptor [5]. The fraction unbound at […] in data set [1] is 0.15. In data set [2], this compound came in with a CL of 57%. In [11], the Efficacy turned out to be 99%. The same compound gave a clearance in data set [14] of 14 mL/min/kg.

In the case of `CC(C)[C@@H]1NC(=O)[C@H](Cc2cccs2)NC(=O)[C@H](Cc2ccc(Cl)cc2)NC(=O)CCCSC[C@@H](C(=O)N2CSC[C@H]2C(=O)N[C@H](CCCNC(=N)N)C(=O)NCc2ccccc2)NC(=O)[C@H](CC(N)=O)NC1=O`, the Activity result on Vasopressin V1a receptor was “Not Active”. The same compound had an EC50 on Oxytocin receptor of 140 nM. Besides, the fraction unbound at […] in data set [1] was 0.09. The CL in [2] is given as 100%. In data set [14], this compound gave a clearance of 38 mL/min/kg. For the same compound, the Efficacy in data set [24] stood at 32%.

Regarding `CCN(CC)C(=O)[C@@H](CCCNC(=N)N)NC(=O)[C@@H]1CCCN1C(=O)[C@@H]1CSCCCC(=O)N[C@@H](Cc2ccc(Cl)cc2)C(=O)N[C@@H](Cc2cccs2)C(=O)N[C@@H](C(C)C)C(=O)N[C@@H](CC(N)=O)C(=O)N1` ([Phe(4-Cl)][2Thi]VNCP[dR]-NEt2; linker N-5 via X1), the half-life turned out to be 6.4 min in [18] and 12 min in data set [19]. Further, the Activity entry on Vasopressin V1a receptor was “Not Active”; with Rattus norvegicus [7], 80%; in the data set with Rattus norvegicus [20], “Dose-dependent effect”; with Rattus norvegicus [21], 1 g; in the data set on Rattus norvegicus [12], 5 g. In addition, the half-maximal effective concentration (EC50) with Rattus norvegicus [8] amounted to 0.00043 nM; on Vasopressin V2 receptor [5] it was 0.05 nM. Also, in data set [1], the fraction unbound at […] is 0.08. The CL in data set [2] worked out at 60%. Also, the outcome (in the data set with Rattus norvegicus [25]; in data set [22]) was inactive. Further, the Efficacy in data set [11] is 91%. The compound further registered a clearance in data set [14] of 42 mL/min/kg.

As for `CCc1ccc(C[C@@H]2NC(=O)CCCSC[C@@H](C(=O)N3CCC[C@H]3C(=O)N[C@@H](CO)CCCNC(=N)N)NC(=O)[C@H](CC(N)=O)NC(=O)[C@H](C(C)C)NC(=O)[C@H](Cc3cccs3)NC2=O)cc1` ([Phe(4-Et)][2Thi]VNCP-X2; linker N-5 via X1), the EC50 was 0.35 nM on Vasopressin V2 receptor [13] and greater than 10000 nM at Oxytocin receptor. Also, at Vasopressin V1a receptor, the Activity result is on record as “Not Active”. The fraction unbound at […] in [1] is 0.16. The same compound registered a CL in data set [2] of 80%. The clearance in data set [14] worked out at 9.4 mL/min/kg.
